This is an account of results in ChEMBL document CHEMBL1126653, “Structure-function studies of amphiphilic antibacterial peptides” (1993).

Values after ≈ are worked out from the molar mass of the structure shown. Peptide text beside a SMILES is read from it. A value given as a limit tells only on which side of the number the result lay.

The test system of one experiment is Staphylococcus aureus. Kind of experiment: Compound tested for in vitro susceptibility against ATCC strain 29213 of Staphylococcus aureus. The format is functional. Put shortly: (§1)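 Microbroth dilution in Tryptic Soy Broth; inoculum 5×10^5 CFU/mL; plates incubated at 37 °C for 18-20 h; value reported as minimal inhibitory concentration (µg/mL).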
The next experiment concerns Escherichia coli. Kind of experiment: Compound tested for in vitro susceptibility against ATCC strain 25922 of Escherichia coli. In kind it is functional. To be noted: ATCC25922. In a few lines: as §1
The test system of the next experiment is Pseudomonas aeruginosa. The experiment in a line: Compound tested for in vitro susceptibility against ATCC strain 27853 of Pseudomonas aeruginosa. The format is functional. To be noted: ATCC 27853. In a few lines:
as §1

A short description of experiment [1]: Hemolytic activity towards human erythrocytes is evaluated for magainin 2 at peptide concentration of 25 ug/mL. The format is functional. Put shortly:
(§2)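 Washed human erythrocytes from healthy volunteers (3 mL packed cells, PBS pH 7.4 washes, diluted to 20 mL) exposed to peptide in PBS at 25-200 µg/mL, 30 min at 37 °C; supernatant absorbance at 576 nm after centrifugation; 0.1% Triton X-100 taken as 100% hemolysis; duplicates.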

The test system of experiment [2] is Acinetobacter calcoaceticus subsp. anitratus. Kind of experiment: Compound tested for the antimicrobial activity against Acinetobacter anitratus. The format is functional, aeinetobacter anitrotap. Put shortly:
(§3)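 MIC by microbroth dilution in Tryptic Soy Broth; inoculum 5×10^5 CFU/mL; plates incubated 18-20 h at 37 °C; assay pH approximately 7.4.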

Experiment [3] has as its system Salmonella enterica subsp. enterica serovar Anatum. Kind of experiment: Compound tested for the antimicrobial activity against S. a natum. In kind it is functional, salmoneila anatum. In a few lines:
as §1

The subject of experiment [4] is Enterobacter cloacae. Kind of experiment: Compound tested for the antimicrobial activity against Enterobacter cloacae. In kind it is functional. In a few lines:
as §1

Another experiment concerns Klebsiella pneumoniae. Kind of experiment: Compound tested for the antimicrobial activity against Klebsiella pneumoniae. In kind it is functional. In a few lines:
as §3

Experiment [5] in a line: Hemolytic activity towards human erythrocytes is evaluated for magainin 2 at peptide concentration of 200 µg/mL. The format is functional. In a few lines: as §2
Experiment [6] can be described thus: Hemolytic activity towards human erythrocytes is evaluated for magainin 2 at peptide concentration of 50 µg/mL. In kind it is functional. Put shortly: as §2
Experiment [7] is described as follows: Hemolytic activity towards human erythrocytes is evaluated for magainin 2 at peptide concentration of 100 µg/mL. The format is functional. In a few lines: as §2
For another experiment, the system named is Shigella flexneri. Kind of experiment: Compound tested for the antimicrobial activity against Shigella flexneri. The format is functional. In a few lines: as §3
In the next experiment the test system is Proteus mirabilis. Kind of experiment: Compound tested for the antimicrobial activity against Proteus mirabilis. The format is functional. In a few lines: as §1
Experiment [8] has as its system Enterobacter cloacae. The experiment in a line: Compound tested for the antimicrobial activity against Enterobacter cloacae ROS. The format is functional. Put shortly: as §3

As a reminder, the MIC is the lowest concentration found to suppress growth. Consider `CC(C)C[C@H](NC(=O)[C@H](CCCCN)NC(=O)[C@H](CCCCN)NC(=O)[C@H](Cc1c[nH]c2ccccc12)NC(=O)[C@H](CCCCN)NC(=O)[C@H](CCCCN)NC(=O)[C@H](CCCCN)NC(=O)[C@H](C)NC(=O)[C@H](CCCCN)NC(=O)[C@H](CCCCN)NC(=O)[C@H](Cc1c[nH]c2ccccc12)NC(=O)[C@H](C)NC(=O)[C@@H](N)CCCCN)C(=O)N[C@@H](C)C(=O)N[C@@H](CCCCN)C(=O)N[C@@H](CCCCN)C(=O)N[C@@H](Cc1c[nH]c2ccccc12)C(=O)O` (H-KAWKKAKKKWKKLAKKW-OH), for which the figures for the MIC in the experiment with Staphylococcus aureus, with Escherichia coli and in the experiment with Pseudomonas aeruginosa were 200 µg/mL (≈ 91.5 µM), 200 µg/mL (≈ 91.5 µM) and greater than 200 µg/mL, respectively.

As to `CC(C)C[C@H](NC(=O)[C@H](Cc1c[nH]cn1)NC(=O)[C@H](CC(C)C)NC(=O)[C@H](Cc1c[nH]c2ccccc12)NC(=O)[C@H](Cc1c[nH]cn1)NC(=O)[C@H](Cc1c[nH]cn1)NC(=O)[C@H](C)NC(=O)[C@H](Cc1c[nH]c2ccccc12)NC(=O)[C@H](Cc1c[nH]cn1)NC(=O)[C@H](Cc1c[nH]cn1)NC(=O)[C@H](Cc1c[nH]c2ccccc12)NC(=O)[C@H](CC(C)C)NC(=O)[C@@H](N)Cc1c[nH]cn1)C(=O)N[C@@H](Cc1c[nH]c2ccccc12)C(=O)N[C@@H](Cc1c[nH]cn1)C(=O)N[C@@H](C)C(=O)N[C@@H](Cc1c[nH]c2ccccc12)C(=O)O` (H-HLWHHWAHHWLHLWHAW-OH), the Hemolysis in experiment [1], in experiment [5], in experiment [6] and in [7] was 0% each time. For the same molecule, the minimum inhibitory concentration (MIC) in [2] is less than 0.39 µg/mL; in [3], greater than 100 µg/mL; against Enterobacter cloacae [4], less than 0.39 µg/mL; against Klebsiella pneumoniae it was greater than 100 µg/mL; against Staphylococcus aureus, 50 µg/mL (≈ 20.9 µM); in the experiment with Shigella flexneri, 12.5 µg/mL (≈ 5.23 µM). Besides, the MIC in the experiment on Escherichia coli was 25 µg/mL (≈ 10.5 µM); with Pseudomonas aeruginosa it was 12.5 µg/mL (≈ 5.23 µM); with Proteus mirabilis, greater than 100 µg/mL; in the experiment with Enterobacter cloacae [8], 50 µg/mL (≈ 20.9 µM).

On to `CC(C)C[C@H](NC(=O)[C@H](CCCCN)NC(=O)[C@H](CCCCN)NC(=O)[C@H](Cc1c[nH]c2ccccc12)NC(=O)[C@@H](N)CCCCN)C(=O)N[C@@H](C)C(=O)N[C@@H](CCCCN)C(=O)N[C@@H](CCCCN)C(=O)N[C@@H](Cc1c[nH]c2ccccc12)C(=O)O` (H-KWKKLAKKW-OH), for which the Hemolysis in [1], in experiment [5], in experiment [6] and in experiment [7] was 0% each time. In addition, the values for the MIC against Staphylococcus aureus, in the experiment with Escherichia coli and in the experiment on Pseudomonas aeruginosa were 25 µg/mL (≈ 20.6 µM), 25 µg/mL (≈ 20.6 µM) and 12.5 µg/mL (≈ 10.3 µM), respectively.

With `CC(C)C[C@H](NC(=O)[C@H](C)NC(=O)[C@H](CCCCN)NC(=O)[C@H](C)NC(=O)[C@H](CC(C)C)NC(=O)[C@H](CCCCN)NC(=O)[C@H](C)NC(=O)[C@H](CC(C)C)NC(=O)[C@H](CCCCN)NC(=O)[C@H](CCCCN)NC(=O)[C@H](C)NC(=O)[C@H](CC(C)C)NC(=O)[C@H](CCCCN)NC(=O)[C@H](CCCCN)NC(=O)[C@H](C)NC(=O)[C@H](CC(C)C)NC(=O)[C@@H](N)CCCCN)C(=O)O` (H-KLAKKLAKKLAKLAKAL-OH), the figures for the MIC in the experiment on Staphylococcus aureus, against Escherichia coli and against Pseudomonas aeruginosa were 200 µg/mL (≈ 109 µM), 25 µg/mL (≈ 13.6 µM) and 50 µg/mL (≈ 27.2 µM), respectively.
